The test system of experiment [1] is Staphylococcus aureus. Description: Antibacterial activity against Staphylococcus aureus assessed as inhibition of microbial growth incubated for 18 to 22 hrs by broth microdilution method. It is filed as functional. Summed up:
(§1)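 Broth microdilution in Mueller-Hinton II broth following NCCLS recommendations; compounds dissolved in DMSO.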
Background: Broth dilution looks for growth in wells or tubes with falling amounts of substance.

The test system of experiment [2] is Staphylococcus warneri. Description: Antibacterial activity against Staphylococcus warneri assessed as inhibition of microbial growth incubated for 18 to 22 hrs by broth microdilution method. It is filed as functional. Summed up: as §1
Experiment [3] deals with Enterococcus faecalis. Description: Antibacterial activity against Streptococcus faecalis assessed as inhibition of microbial growth incubated for 18 to 22 hrs by broth microdilution method. The class given is functional. In a few lines: as §1
Experiment [4] relates to Escherichia coli. Briefly: Antibacterial activity against Escherichia coli assessed as inhibition of microbial growth incubated for 18 to 22 hrs by broth microdilution method. It is filed as functional. In a few lines:
as §1

In experiment [5] the test system is Proteus mirabilis. Description: Antibacterial activity against Proteus mirabilis assessed as inhibition of microbial growth incubated for 18 to 22 hrs by broth microdilution method. It is filed as functional. In a few lines: as §1
Experiment [6] deals with Enterobacter. Briefly: Antibacterial activity against Enterobacter spp. assessed as inhibition of microbial growth incubated for 18 to 22 hrs by broth microdilution method. The class given is functional. Summed up:
as §1

In experiment [7] the test system is Klebsiella oxytoca. Briefly: Antibacterial activity against Klebsiella oxytoca assessed as inhibition of microbial growth incubated for 18 to 22 hrs by broth microdilution method. It is filed as functional. In a few lines: as §1
Experiment [8] has as its system Candida albicans. Briefly: Antifungal activity against Candida albicans clinical isolates assessed as inhibition of microbial growth incubated for 24 hrs by broth microdilution method. It is filed as functional. Summed up:
(§2)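 Twenty-two clinical Candida isolates (8 C. albicans, 4 C. glabrata, 3 C. tropicalis, 3 C. krusei, 2 C. parapsilosis, 2 C. sake) were identified by colony morphology and biochemistry and subcultured at 35 °C for purity. Compounds were dissolved in DMSO and tested by broth microdilution in Sabouraud dextrose broth per NCCLS/CLSI/EUCAST guidance. Values are geometric mean MIC per species (µg/mL).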

For experiment [9], the system named is Nakaseomyces glabratus. Description: Antifungal activity against Candida glabrata clinical isolates assessed as inhibition of microbial growth incubated for 24 hrs by broth microdilution method. It is filed as functional. Summed up:
as §2

The subject of experiment [10] is Candida tropicalis. Description: Antifungal activity against Candida tropicalis clinical isolates assessed as inhibition of microbial growth incubated for 24 hrs by broth microdilution method. The class given is functional. Summed up:
as §2

In experiment [11] the test system is Pichia kudriavzevii. Briefly: Antifungal activity against Candida krusei clinical isolates assessed as inhibition of microbial growth incubated for 24 hrs by broth microdilution method. The class given is functional. Summed up: as §2
In experiment [12] the test system is Candida parapsilosis. Description: Antifungal activity against Candida parapsilosis clinical isolates assessed as inhibition of microbial growth incubated for 24 hrs by broth microdilution method. It is filed as functional. The note with it: Lodderomyces parapsilosis. Summed up:
as §2

Experiment [13] relates to [Candida] sake. Description: Antifungal activity against Candida sake clinical isolates assessed as inhibition of microbial growth incubated for 24 hrs by broth microdilution method. It is filed as functional. The note with it: Fermentozyma sake. In a few lines:
as §2

The test system of experiment [14] is Streptococcus alpha-hemolyticus (Streptococcus sp.). Description: Antibacterial activity against Streptococcus Streptococcus alpha hemolyticus assessed as inhibition of microbial growth incubated for 18 to 22 hrs by broth microdilution method.

The MIC is the smallest concentration in the dilution series that meets the test's criterion for growth inhibition. `CC1CCC/C(=N/N=C2\NC(=O)CS2)C1` (stereo not given): the MIC in [1], in experiment [2], in experiment [3], in experiment [4], in [5] and in experiment [6] was no less than 256 mg/L each time. Besides, the MIC in experiment [7] was no less than 256 mg/L; in experiment [8] it was 8 mg/L; in experiment [9], 8 mg/L; in experiment [10], 8 mg/L; in [11] it was 2 mg/L; in experiment [12], 2 mg/L. Moreover, the values for the MIC in [13] and in experiment [14] were 2 mg/L and no less than 256 mg/L, respectively.
With `CC1CCC(=N/N=C2\NC(=O)CS2)CC1` (stereo not given), the MIC in experiment [1], in [2], in [3], in experiment [4], in [5] and in [6] was no less than 256 mg/L each time. The minimum inhibitory concentration (MIC) in experiment [7] was no less than 256 mg/L; in experiment [8], 16 mg/L; in experiment [9], 16 mg/L; in [10], 16 mg/L; in [11], 16 mg/L; in experiment [12], 16 mg/L. The MIC in experiment [13] was 16 mg/L; in experiment [14], no less than 256 mg/L.
With `CC(C)(C)C1CCCC/C1=N/N=C1\NC(=O)CS1` (stereo not given), the MIC in experiment [1], in experiment [2], in experiment [3], in [4], in [5] and in [6] was no less than 256 mg/L each time. The MIC in [7] was no less than 256 mg/L; in experiment [8], 8 mg/L; in [9] it was 8 mg/L; in experiment [10], 8 mg/L; in experiment [11], 2 mg/L; in experiment [12], 2 mg/L. Also, the MIC was 2 mg/L in experiment [13] and no less than 256 mg/L in experiment [14].
As for `C/C(=N/N=C1\NC(=O)CS1)C1CCCCC1`, the minimal inhibitory concentration (MIC) in [1], in experiment [2], in [3], in [4], in experiment [5] and in [6] was no less than 256 mg/L in each case. Also, the minimum inhibitory concentration (MIC) was no less than 256 mg/L in experiment [7]; 8 mg/L in experiment [8]; 8 mg/L in experiment [9]; 16 mg/L in experiment [10]; 16 mg/L in [11]; 16 mg/L in [12]. The MIC in [13] was 16 mg/L; in [14], no less than 256 mg/L.
Take `C/C(=N/N=C1\NC(=O)CS1)c1ccco1`: the MIC in experiment [1], in experiment [2], in [3], in [4], in [5] and in [6] was no less than 256 mg/L each time. Besides, the MIC in experiment [7] is no less than 256 mg/L; in experiment [8], 2 mg/L; in experiment [9], 2 mg/L; in experiment [10], 2 mg/L; in experiment [11] it was 2 mg/L; in experiment [12], 2 mg/L. Further, the MIC is 2 mg/L in experiment [13] and no less than 256 mg/L in experiment [14].
With `O=C1CS/C(=N/N=C\c2cccs2)N1`, the MIC in experiment [1], in experiment [2], in [3], in [4], in experiment [5] and in [6] was no less than 256 mg/L each time. Moreover, the MIC in experiment [7] was no less than 256 mg/L; in experiment [8], 256 mg/L; in experiment [9] it was 256 mg/L; in experiment [10], 256 mg/L; in experiment [11], 256 mg/L; in [12], 256 mg/L. Further, the MIC in experiment [13] is 256 mg/L; in experiment [14], no less than 256 mg/L.
In the case of `O=C1CS/C(=N/N=C\c2ccccc2[N+](=O)[O-])N1`, the minimum inhibitory concentration (MIC) in experiment [1], in experiment [2], in experiment [3], in experiment [4], in experiment [5] and in experiment [6] was no less than 256 mg/L each time. Further, the MIC is no less than 256 mg/L in [7]; 16 mg/L in experiment [8]; 8 mg/L in experiment [9]; 4 mg/L in experiment [10]; 16 mg/L in experiment [11]; 128 mg/L in experiment [12]. Moreover, the MIC in experiment [13] is 8 mg/L; in experiment [14] it was no less than 256 mg/L.
`C/C(=N/N=C1\NC(=O)CS1)c1ccc(Cl)s1`: the MIC in experiment [1], in [2], in experiment [3], in experiment [4], in [5] and in experiment [6] was no less than 256 mg/L each time. In addition, the MIC was no less than 256 mg/L in [7]; 8 mg/L in [8]; 8 mg/L in [9]; 8 mg/L in experiment [10]; 16 mg/L in experiment [11]; 8 mg/L in experiment [12]. For the same molecule, the minimum inhibitory concentration (MIC) was 16 mg/L in [13] and no less than 256 mg/L in experiment [14].
On to `CC1=C(/C=N\N=C2/NC(=O)CS2)C(C)(C)CC=C1`, for which the minimum inhibitory concentration (MIC) in [1], in [2], in experiment [3], in experiment [4], in experiment [5] and in experiment [6] was no less than 256 mg/L throughout. Besides, the MIC in experiment [7] was no less than 256 mg/L; in experiment [8], 2 mg/L; in [9], 2 mg/L; in experiment [10], 16 mg/L; in experiment [11], 2 mg/L; in experiment [12], 16 mg/L. Besides, the minimal inhibitory concentration (MIC) in experiment [13] was 2 mg/L; in experiment [14], no less than 256 mg/L.
For the molecule `CC1(C)CCC/C(=N/N=C2\NC(=O)CS2)C1`, the MIC in experiment [1], in [2], in experiment [3], in experiment [4], in experiment [5] and in [6] was no less than 256 mg/L throughout. In addition, the minimum inhibitory concentration (MIC) in experiment [7] was no less than 256 mg/L; in [8], 2 mg/L; in experiment [9] it was 2 mg/L; in experiment [10], 32 mg/L; in experiment [11] it was 2 mg/L; in [12], 128 mg/L. In addition, the MIC is 2 mg/L in [13] and no less than 256 mg/L in [14].
For `C/C(=N/N=C1\NC(=O)CS1)c1ccsc1`, the MIC in [1], in experiment [2], in [3], in [4], in [5] and in experiment [6] was no less than 256 mg/L each time. Also, the minimum inhibitory concentration (MIC) in experiment [7] is no less than 256 mg/L; in experiment [8], 8 mg/L; in [9] it was 8 mg/L; in [10] it was 8 mg/L; in experiment [11] it was 16 mg/L; in [12], 8 mg/L. Also, the figures for the minimal inhibitory concentration (MIC) in [13] and in experiment [14] were 16 mg/L and no less than 256 mg/L, respectively.
As for `O=C1CS/C(=N/N=C\c2ccccc2)N1`, the minimum inhibitory concentration (MIC) in experiment [1], in experiment [2], in experiment [3], in experiment [4], in [5] and in experiment [6] was no less than 256 mg/L each time. In addition, the minimum inhibitory concentration (MIC) was no less than 256 mg/L in experiment [7]; 4 mg/L in [8]; 8 mg/L in [9]; 4 mg/L in experiment [10]; 16 mg/L in experiment [11]; 128 mg/L in [12]. In addition, the minimum inhibitory concentration (MIC) in experiment [13] is 2 mg/L; in [14], no less than 256 mg/L.
Take `O=C1CSC(NN=C2CCCCCC2)=N1`: the MIC in experiment [1], in experiment [2], in experiment [3], in experiment [4], in experiment [5] and in [6] was no less than 256 mg/L in each case. Moreover, the MIC was no less than 256 mg/L in experiment [7]; 8 mg/L in experiment [8]; 8 mg/L in experiment [9]; 8 mg/L in experiment [10]; 8 mg/L in experiment [11]; 8 mg/L in experiment [12]. The MIC in experiment [13] was 8 mg/L; in experiment [14], no less than 256 mg/L.
For `O=C1CSC(NN=C2CCCCC2)=N1`, the MIC in [1], in experiment [2], in experiment [3], in experiment [4], in experiment [5] and in [6] was no less than 256 mg/L throughout. Further, the minimum inhibitory concentration (MIC) in experiment [7] is no less than 256 mg/L; in [8] it was 64 mg/L; in experiment [9], 64 mg/L; in [10] it was 64 mg/L; in experiment [11] it was 256 mg/L; in experiment [12], 256 mg/L. In addition, the minimum inhibitory concentration (MIC) is 256 mg/L in [13] and no less than 256 mg/L in experiment [14].
In the case of `O=C1CSC(NN=C2CCCCCCC2)=N1`, the MIC in experiment [1], in [2], in [3], in experiment [4], in experiment [5] and in [6] was no less than 256 mg/L in each case. Besides, the MIC in experiment [7] is no less than 256 mg/L; in experiment [8], 8 mg/L; in experiment [9], 8 mg/L; in [10] it was 8 mg/L; in [11], 32 mg/L; in [12], 32 mg/L. Further, the MIC in experiment [13] is 32 mg/L; in [14], no less than 256 mg/L.

Source of the values: ChEMBL document CHEMBL4190362, “Synthesis, biological evaluation and quantitative structure-active relationships of 1,3-thiazolidin-4-one derivatives. A promising chemical scaffold endowed with high antifungal potency and low cytotoxicity” (Eur J Med Chem, 2017).
